Results from ChEMBL document CHEMBL1137671, “Synthesis of 1-(2,6-dichlorophenyl)-3-methylene-1,3-dihydro-indol-2-one derivatives and in vitro anticancer evaluation against SW620 colon cancer cell line” (Eur J Med Chem, 2009).
pIC50: −log10 of the molar value. Values after ≈ are worked out from the molar mass of the structure shown.

Test system: SW-620
Assay: Cytotoxicity against human SW620 cells after 3 days by MTT assay
Assay type: functional
Conditions: SW-620, 72 h, read-out: ED50 (the source's name)
Method in brief: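 SW620 human colon cancer cells seeded at 10,000 per well and exposed to 1-100 µM for 72 h in a CO₂ incubator, with untreated controls. Then 125 µg MTT per well for 3 h, followed by lysis in 10% SDS-0.01 N HCl. Absorbance was read at 540 nm. % cytotoxicity = (1 − (treated − blank)/control) × 100.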

SMILES | EC50 [mg/L]
O=C1/C(=C\c2cccc3ccccc23)c2ccccc2N1c1c(Cl)cccc1Cl | > 100
O=C1/C(=C/c2cc3ccccc3nc2Cl)c2ccccc2N1c1c(Cl)cccc1Cl | 25 (≈ 55.3 µM)
O=C1/C(=C/c2ccc(Cl)cc2)c2ccccc2N1c1c(Cl)cccc1Cl | 100 (≈ 250 µM)
O=C1/C(=C/c2ccc(Cl)cc2Cl)c2ccccc2N1c1c(Cl)cccc1Cl | 2 (≈ 4.6 µM)
O=C1Cc2ccccc2N1c1c(Cl)cccc1Cl | > 100
O=C1/C(=C/c2ccccc2[N+](=O)[O-])c2ccccc2N1c1c(Cl)cccc1Cl | 90 (≈ 219 µM)
COc1ccc(/C=C2/C(=O)N(c3c(Cl)cccc3Cl)c3ccccc32)cc1 | > 100
O=C1/C(=C/c2cccc(Oc3ccccc3)c2)c2ccccc2N1c1c(Cl)cccc1Cl | 50 (≈ 109 µM)
COc1ccc(/C=C2/C(=O)N(c3c(Cl)cccc3Cl)c3ccccc32)cc1OC | 50 (≈ 117 µM)
CN(C)c1ccc(/C=C2/C(=O)N(c3c(Cl)cccc3Cl)c3ccccc32)cc1 | > 100
O=C1/C(=C/c2c(Cl)cccc2Cl)c2ccccc2N1c1c(Cl)cccc1Cl | > 100
O=C1/C(=C/c2ccccc2)c2ccccc2N1c1c(Cl)cccc1Cl | 100 (≈ 273 µM)
O=C1/C(=C/c2cccc(Cl)c2)c2ccccc2N1c1c(Cl)cccc1Cl | 50 (≈ 125 µM)
Cc1ccc2cc(/C=C3/C(=O)N(c4c(Cl)cccc4Cl)c4ccccc43)c(Cl)nc2c1C | > 100
O=C1/C(=C/c2ccco2)c2ccccc2N1c1c(Cl)cccc1Cl | > 100
Cc1ccc2nc(Cl)c(/C=C3/C(=O)N(c4c(Cl)cccc4Cl)c4ccccc43)cc2c1 | 40 (≈ 85.9 µM)
O=C1/C(=C/c2ccccc2Cl)c2ccccc2N1c1c(Cl)cccc1Cl | 15 (≈ 37.4 µM)
O=C1/C(=C/c2ccc(O)cc2)c2ccccc2N1c1c(Cl)cccc1Cl | 50 (≈ 131 µM)
O=C1/C(=C/c2ccc(F)cc2)c2ccccc2N1c1c(Cl)cccc1Cl | 5 (≈ 13 µM)

Test system: not listed separately
Assay: Inhibition of FGFR autophosphorylation
Conditions: not given

pIC50 | SMILES
5.00 | O=CN1CCN(c2ccc(/C=C3\C(=O)Nc4ccccc43)cc2)CC1
5.00 | Cc1c[nH]c(/C=C2\C(=O)Nc3ccccc32)c1CCC(=O)O
